The source made the active and inactive calls. The calls are words filed in the database; no cut-off is given here.
Experiments:
[1] = molecular target: Toll-like receptor 2 (Homo sapiens) (UniProt O60603); experiment: Activation of human TLR2 expressed in HEK293 cells assessed as IL-8 secretion after 48 hrs by ELISA
[2] = test system: D1; experiment: Immunostimulatory activity in C57BL/6 (H-2b) mouse D1 cells assessed as increase in IL-12p40 secretion at 30 pM to 30 nM after 24 hrs by ELISA/DC maturation assay; format: functional, cell-based
Procedure, shortened: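 Cells were D1, a growth factor-dependent immature spleen-derived dendritic cell line from C57BL/6 (H-2b) mice. Compounds were titrated at 4 concentrations in complete IMDM, with about 40.000 cells per well. After 24 hours at 37°C, supernatant IL-12p40 was measured by ELISA. Assays were run in triplicate, with standard deviation shown.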

[3] = molecular target: Toll-like receptor 2 (Homo sapiens) (UniProt O60603); experiment: Activation of human TLR2 expressed in HEK293 cells assessed as IL-8 secretion at 30 to 300 nM after 48 hrs by ELISA

Toll-like receptor 2 (Homo sapiens), sequence (O60603 whole entry): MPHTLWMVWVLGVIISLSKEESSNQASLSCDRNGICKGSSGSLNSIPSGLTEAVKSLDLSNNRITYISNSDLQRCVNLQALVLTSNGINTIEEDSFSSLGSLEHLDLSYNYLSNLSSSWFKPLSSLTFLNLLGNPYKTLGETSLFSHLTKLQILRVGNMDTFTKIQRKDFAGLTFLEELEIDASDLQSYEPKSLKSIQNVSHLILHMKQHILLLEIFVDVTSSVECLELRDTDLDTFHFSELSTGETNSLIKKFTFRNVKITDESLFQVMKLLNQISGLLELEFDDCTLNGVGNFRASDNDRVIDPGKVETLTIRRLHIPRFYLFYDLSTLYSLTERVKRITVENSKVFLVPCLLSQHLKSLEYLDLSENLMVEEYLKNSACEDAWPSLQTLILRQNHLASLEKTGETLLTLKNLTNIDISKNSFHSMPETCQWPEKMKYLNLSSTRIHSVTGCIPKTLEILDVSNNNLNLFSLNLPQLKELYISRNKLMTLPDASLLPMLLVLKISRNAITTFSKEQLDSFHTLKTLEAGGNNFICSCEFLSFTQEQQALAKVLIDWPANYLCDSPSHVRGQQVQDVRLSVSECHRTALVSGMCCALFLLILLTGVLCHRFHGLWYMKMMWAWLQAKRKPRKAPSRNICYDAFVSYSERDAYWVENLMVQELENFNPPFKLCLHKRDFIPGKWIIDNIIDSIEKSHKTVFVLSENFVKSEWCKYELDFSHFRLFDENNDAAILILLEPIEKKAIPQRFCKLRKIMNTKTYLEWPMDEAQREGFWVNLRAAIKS

SMILES | Activity [1] | Activity [2] | Activity [3]
CCCCCCCCCCCCCCCC(=O)OCC(CSC[C@H](NC(=O)NCCCCCCCCCCCCCC)C(=O)N[C@@H](Cc1cccs1)C(=O)N[C@@H](CCCCN)C(=O)N[C@@H](CCCCN)C(=O)N[C@@H](CCCCN)C(=O)N[C@@H](CCCCN)C(N)=O)OC(=O)CCCCCCCCCCCCCCC (mixture of isomers) | Dose-dependent effect | inactive | –
C=CC[C@H](NC(=O)[C@H](CSCC(COC(=O)CCCCCCCCCCCCCCC)OC(=O)CCCCCCCCCCCCCCC)NC(=O)NCCCCCCCCCCCCCC)C(=O)N[C@@H](CCCCN)C(=O)N[C@@H](CCCCN)C(=O)N[C@@H](CCCCN)C(=O)N[C@@H](CCCCN)C(N)=O (mixture of isomers) | Dose-dependent effect | Active | –
C#CC[C@H](NC(=O)[C@H](CSCC(COC(=O)CCCCCCCCCCCCCCC)OC(=O)CCCCCCCCCCCCCCC)NC(=O)NCCCCCCCCCCCCCC)C(=O)N[C@@H](CCCCN)C(=O)N[C@@H](CCCCN)C(=O)N[C@@H](CCCCN)C(=O)N[C@@H](CCCCN)C(N)=O (mixture of isomers) | Dose-dependent effect | Active | –
CCCCCCCCCCCCCCCC(=O)OCC(CSC[C@H](NC(=O)NCCCCCCCCCCCCCC)C(=O)N[C@@H](CS)C(=O)N[C@@H](CCCCN)C(=O)N[C@@H](CCCCN)C(=O)N[C@@H](CCCCN)C(=O)N[C@@H](CCCCN)C(N)=O)OC(=O)CCCCCCCCCCCCCCC (mixture of isomers) | – | inactive | inactive
CCCCCCCCCCCCCCCC(=O)OCC(CSC[C@H](NC(=O)NCCCCCCCCCCCCCC)C(=O)N[C@@H](CC)C(=O)N[C@@H](CCCCN)C(=O)N[C@@H](CCCCN)C(=O)N[C@@H](CCCCN)C(=O)N[C@@H](CCCCN)C(N)=O)OC(=O)CCCCCCCCCCCCCCC (mixture of isomers) | Dose-dependent effect | Active | –
CCCCCCCCCCCCCCCC(=O)OCC(CSC[C@H](NC(=O)NCCCCCCCCCCCCCC)C(=O)N[C@H](C(=O)N[C@@H](CCCCN)C(=O)N[C@@H](CCCCN)C(=O)N[C@@H](CCCCN)C(=O)N[C@@H](CCCCN)C(N)=O)C(C)(C)S)OC(=O)CCCCCCCCCCCCCCC (mixture of isomers) | Dose-dependent effect | inactive | –
CCCCCCCCCCCCCCCC(=O)OCC(CSC[C@H](NC(=O)NCCCCCCCCCCCCCC)C(=O)N[C@@H](CCC)C(=O)N[C@@H](CCCCN)C(=O)N[C@@H](CCCCN)C(=O)N[C@@H](CCCCN)C(=O)N[C@@H](CCCCN)C(N)=O)OC(=O)CCCCCCCCCCCCCCC (mixture of isomers) | Dose-dependent effect | Active | –
CCCCCCCCCCCCCCCC(=O)OCC(CSC[C@H](NC(=O)NCCCCCCCCCCCCCC)C(=O)N[C@@H](CN)C(=O)N[C@@H](CCCCN)C(=O)N[C@@H](CCCCN)C(=O)N[C@@H](CCCCN)C(=O)N[C@@H](CCCCN)C(N)=O)OC(=O)CCCCCCCCCCCCCCC (mixture of isomers) | Dose-dependent effect | inactive | –
C=CC[C@@H](NC(=O)[C@H](CSCC(COC(=O)CCCCCCCCCCCCCCC)OC(=O)CCCCCCCCCCCCCCC)NC(=O)NCCCCCCCCCCCCCC)C(=O)N[C@@H](CCCCN)C(=O)N[C@@H](CCCCN)C(=O)N[C@@H](CCCCN)C(=O)N[C@@H](CCCCN)C(N)=O (mixture of isomers) | – | – | inactive
CCCCCCCCCCCCCCCC(=O)OCC(CSC[C@H](NC(=O)NCCCCCCCCCCCCCC)C(=O)N[C@@H](CC(N)=O)C(=O)N[C@@H](CCCCN)C(=O)N[C@@H](CCCCN)C(=O)N[C@@H](CCCCN)C(=O)N[C@@H](CCCCN)C(N)=O)OC(=O)CCCCCCCCCCCCCCC (mixture of isomers) | Dose-dependent effect | Active | –
CCCCCCCCCCCCCCCC(=O)OCC(CSC[C@H](NC(=O)NCCCCCCCCCCCCCC)C(=O)N[C@@H](Cc1ccc2ccccc2c1)C(=O)N[C@@H](CCCCN)C(=O)N[C@@H](CCCCN)C(=O)N[C@@H](CCCCN)C(=O)N[C@@H](CCCCN)C(N)=O)OC(=O)CCCCCCCCCCCCCCC (mixture of isomers) | – | inactive | inactive
CCCCCCCCCCCCCCCC(=O)OCC(CSC[C@H](NC(=O)NCCCCCCCCCCCCCC)C(=O)NCC(=O)N[C@@H](CCCCN)C(=O)N[C@@H](CCCCN)C(=O)N[C@@H](CCCCN)C(=O)N[C@@H](CCCCN)C(N)=O)OC(=O)CCCCCCCCCCCCCCC (mixture of isomers) | Dose-dependent effect | – | –
CCCCCCCCCCCCCCCC(=O)OCC(CSC[C@H](NC(=O)NCCCCCCCCCCCCCC)C(=O)N[C@@H](CC#N)C(=O)N[C@@H](CCCCN)C(=O)N[C@@H](CCCCN)C(=O)N[C@@H](CCCCN)C(=O)N[C@@H](CCCCN)C(N)=O)OC(=O)CCCCCCCCCCCCCCC (mixture of isomers) | Dose-dependent effect | Active | –
CCCCCCCCCCCCCCCC(=O)OCC(CSC[C@H](NC(=O)NCCCCCCCCCCCCCC)C(=O)NCCC(=O)N[C@@H](CCCCN)C(=O)N[C@@H](CCCCN)C(=O)N[C@@H](CCCCN)C(=O)N[C@@H](CCCCN)C(N)=O)OC(=O)CCCCCCCCCCCCCCC (mixture of isomers) | Dose-dependent effect | inactive | –
CCCCCCCCCCCCCCCC(=O)OCC(CSC[C@H](NC(=O)NCCCCCCCCCCCCCC)C(=O)N[C@@H](Cc1ccccc1)C(=O)N[C@@H](CCCCN)C(=O)N[C@@H](CCCCN)C(=O)N[C@@H](CCCCN)C(=O)N[C@@H](CCCCN)C(N)=O)OC(=O)CCCCCCCCCCCCCCC (mixture of isomers) | Dose-dependent effect | inactive | –
CCCCCCCCCCCCCCCC(=O)OCC(CSC[C@H](NC(=O)NCCCCCCCCCCCCCC)C(=O)N[C@@H](C)C(=O)N[C@@H](CCCCN)C(=O)N[C@@H](CCCCN)C(=O)N[C@@H](CCCCN)C(=O)N[C@@H](CCCCN)C(N)=O)OC(=O)CCCCCCCCCCCCCCC (mixture of isomers) | Dose-dependent effect | – | –
CCCCCCCCCCCCCCCC(=O)OCC(CSC[C@H](NC(=O)NCCCCCCCCCCCCCC)C(=O)N[C@@H](CCCC)C(=O)N[C@@H](CCCCN)C(=O)N[C@@H](CCCCN)C(=O)N[C@@H](CCCCN)C(=O)N[C@@H](CCCCN)C(N)=O)OC(=O)CCCCCCCCCCCCCCC (mixture of isomers) | Dose-dependent effect | Active | –
CCCCCCCCCCCCCCCC(=O)OCC(CSC[C@H](NC(=O)NCCCCCCCCCCCCCC)C(=O)N[C@@H](CO)C(=O)N[C@@H](CCCCN)C(=O)N[C@@H](CCCCN)C(=O)N[C@@H](CCCCN)C(=O)N[C@@H](CCCCN)C(N)=O)OC(=O)CCCCCCCCCCCCCCC (mixture of isomers) | Dose-dependent effect | Active | –
CCCCCCCCCCCCCCCC(=O)OCC(CSC[C@H](NC(=O)NCCCCCCCCCCCCCC)C(=O)NC[C@H](CCCCN)C(=O)N[C@@H](CCCCN)C(=O)N[C@@H](CCCCN)C(=O)N[C@@H](CCCCN)C(=O)N[C@@H](CCCCN)C(N)=O)OC(=O)CCCCCCCCCCCCCCC (mixture of isomers) | – | inactive | inactive
CCCCCCCCCCCCCCCC(=O)OCC(CSC[C@H](NC(=O)NCCCCCCCCCCCCCC)C(=O)N[C@H](CS)C(=O)N[C@@H](CCCCN)C(=O)N[C@@H](CCCCN)C(=O)N[C@@H](CCCCN)C(=O)N[C@@H](CCCCN)C(N)=O)OC(=O)CCCCCCCCCCCCCCC (mixture of isomers) | – | inactive | inactive
CCCCCCCCCCCCCCCC(=O)OCC(CSC[C@H](NC(=O)NCCCCCCCCCCCCCC)C(=O)N[C@H](C(=O)N[C@@H](CCCCN)C(=O)N[C@@H](CCCCN)C(=O)N[C@@H](CCCCN)C(=O)N[C@@H](CCCCN)C(N)=O)c1cccs1)OC(=O)CCCCCCCCCCCCCCC (mixture of isomers) | Dose-dependent effect | – | –
CCCCCCCCCCCCCCCC(=O)OCC(CSC[C@H](NC(=O)NCCCCCCCCCCCCCC)C(=O)N[C@@H](CCN)C(=O)N[C@@H](CCCCN)C(=O)N[C@@H](CCCCN)C(=O)N[C@@H](CCCCN)C(=O)N[C@@H](CCCCN)C(N)=O)OC(=O)CCCCCCCCCCCCCCC (mixture of isomers) | Dose-dependent effect | Active | –

Reference: ChEMBL document CHEMBL3352356, “N-tetradecylcarbamyl lipopeptides as novel agonists for Toll-like receptor 2” (J Med Chem, 2014)
